Test [1] concerns A549. In words: Antiproliferative activity against human A549 cells assessed as growth inhibition at 2 uM after 72 hrs by CCK-8 assay relative to control. In kind it is functional. The following applies: A549, 72 h, read-out: GI. (Tetrazolium dyes change colour on reduction, which living cells bring about.)
In test [2] the test system is A549. The test is described as follows: Antiproliferative activity against human A549 cells assessed as growth inhibition at 8 uM after 72 hrs by CCK-8 assay relative to control. It is filed as functional. The conditions noted are these: A549, 72 h, read-out: GI.
Test [3] deals with A-375. The test is described as follows: Antiproliferative activity against human A375 cells assessed as growth inhibition at 2 uM after 72 hrs by CCK-8 assay relative to control. In kind it is functional. The conditions noted are these: A-375, 72 h, read-out: GI.
Test [4] deals with A-375. The test is described as follows: Antiproliferative activity against human A375 cells assessed as growth inhibition at 8 uM after 72 hrs by CCK-8 assay relative to control. It is filed as functional. The conditions noted are these: A-375, 72 h, read-out: GI.
Test [5] has as its system SMMC-7721. The test is described as follows: Antiproliferative activity against human SMMC7721 cells assessed as growth inhibition at 2 uM after 72 hrs by CCK-8 assay relative to control. In kind it is functional. The following applies: SMMC-7721, 72 h, read-out: GI.
Test [6] deals with SMMC-7721. The test is described as follows: Antiproliferative activity against human SMMC7721 cells assessed as growth inhibition at 8 uM after 72 hrs by CCK-8 assay relative to control. In kind it is functional. The conditions noted are these: SMMC-7721, 72 h, read-out: GI.
Test [7] relates to HCT-116. In words: Antiproliferative activity against human HCT116 cells assessed as growth inhibition at 2 uM after 72 hrs by CCK-8 assay relative to control. In kind it is functional. The conditions noted are these: HCT-116, 72 h, read-out: GI.
Test [8] has as its system HCT-116. The test is described as follows: Antiproliferative activity against human HCT116 cells assessed as growth inhibition at 8 uM after 72 hrs by CCK-8 assay relative to control. In kind it is functional. The following applies: HCT-116, 72 h, read-out: GI.
Test [9] deals with HeLa. In words: Antiproliferative activity against human HeLa cells assessed as growth inhibition at 2 uM after 72 hrs by CCK-8 assay relative to control. In kind it is functional. The following applies: read-out: GI.
For test [10], the system named is HeLa. The test is described as follows: Antiproliferative activity against human HeLa cells assessed as growth inhibition at 8 uM after 72 hrs by CCK-8 assay relative to control. In kind it is functional. The conditions noted are these: read-out: GI.
For test [11], the system named is A549. The test is described as follows: Antiproliferative activity against human A549 cells assessed as decrease in cell viability after 72 hrs by CCK-8 assay. In kind it is functional, cell-based. The following applies: A549, 72 h. The essentials:
(§1)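 Cells grown to 70–85% confluence (A375, A549, HCT116 in RPMI1640; HeLa, SMMC7721 in DMEM; 10% FBS, 37 °C, 5% CO2), seeded 4000/well, dosed after 12 h across a concentration range, incubated 72 h, then CCK-8 for 1 h; absorbance at 450 nm. IC50 as mean ± SD of three separate experiments.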

Test [12] deals with A-375. The test is described as follows: Antiproliferative activity against human A375 cells assessed as decrease in cell viability after 72 hrs by CCK-8 assay. In kind it is functional, cell-based. The following applies: A-375, 72 h. The essentials:
as §1

Test [13] concerns SMMC-7721. The test is described as follows: Antiproliferative activity against human SMMC7721 cells assessed as decrease in cell viability after 72 hrs by CCK-8 assay. The conditions noted are these: SMMC-7721, 72 h. In kind it is functional, cell-based. An outline of the steps:
as §1

For orientation: IC50 means the concentration that inhibits the measured activity by half.

Each structure is given as a SMILES string.

`Cc1cc(C)cc(SCc2ccc(/C=C/C(=O)Nc3ccccc3N)cc2)c1`: the inhibition of growth at 2 µM in the test on A549 [1] stood at 46.1%; with A-375 [3], 8.78%; in the test with SMMC-7721 [5], 8.61%; in the test on HCT-116 [7] it was 7.98%; in the test with HeLa [9], 11.7%. Also, the inhibition of growth at 8 µM was 47.3% in the test with A549 [2]; 2.49% in the test with A-375 [4]; 7.13% with SMMC-7721 [6]; 4.2% in the test with HCT-116 [8]; 3.39% in the test with HeLa [10].

On to `Nc1ccccc1NC(=O)/C=C/c1ccc(CSCCc2ccccc2)cc1`, for which the inhibition of growth at 2 µM in the test on A549 [1] amounted to 45.7%; with A-375 [3], 41.9%; in the test on SMMC-7721 [5], 14.7%; in the test on HCT-116 [7], 18%; in the test on HeLa [9] it was 0.19%. Moreover, the inhibition of growth at 8 µM in the test on A549 [2] stood at 50.3%; in the test on A-375 [4], 37.4%; in the test with SMMC-7721 [6] it was 15.8%; in the test on HCT-116 [8] it was 10.6%; in the test on HeLa [10] it was 3.57%. Besides, the IC50 came out at 1150 nM in the test with A549 [11], 15700 nM in the test on A-375 [12] and 10900 nM with SMMC-7721 [13].

For `COc1ccc(SCc2ccc(/C=C/C(=O)Nc3ccccc3N)cc2)cc1OC`, the inhibition of growth at 2 µM came to 65.5% in the test on A549 [1]; 46% in the test with A-375 [3]; 14.3% in the test with SMMC-7721 [5]; 12.9% in the test on HCT-116 [7]; 10.1% in the test with HeLa [9]. For the same molecule, the inhibition of growth at 8 µM was found to be 80.6% in the test with A549 [2]; 46.4% in the test with A-375 [4]; 44.6% with SMMC-7721 [6]; 49.5% in the test on HCT-116 [8]; 21.9% in the test on HeLa [10].

In the case of `CC(C)(C)c1ccc(SCc2ccc(/C=C/C(=O)Nc3ccccc3N)cc2)cc1`, the inhibition of growth at 2 µM stood at 71.5% in the test with A549 [1]; 38.4% in the test with A-375 [3]; 18.3% in the test with SMMC-7721 [5]; 6.66% in the test with HCT-116 [7]; 17.5% with HeLa [9]. The inhibition of growth at 8 µM in the test with A549 [2] is 79.8%; in the test on A-375 [4], 35.5%; in the test on SMMC-7721 [6] it was 23.6%; with HCT-116 [8] it was 39%; in the test with HeLa [10], 9.8%. For the same molecule, the IC50 is 640 nM in the test on A549 [11] and 1550 nM in the test on A-375 [12].

As to `Nc1ccccc1NC(=O)/C=C/c1ccc(CSc2ccc(F)cc2)cc1`, the inhibition of growth at 2 µM worked out at 51.2% in the test on A549 [1]; 28.8% with A-375 [3]; 18.3% in the test with SMMC-7721 [5]; 14.1% in the test with HCT-116 [7]; 7.09% in the test with HeLa [9]. Besides, the inhibition of growth at 8 µM turned out to be 59.1% with A549 [2]; 24.6% in the test with A-375 [4]; 15.4% in the test with SMMC-7721 [6]; 20.2% in the test on HCT-116 [8]; 10.4% in the test with HeLa [10]. Also, the IC50 turned out to be 1190 nM in the test with A549 [11] and 3670 nM with A-375 [12].

For `Cc1ccc(SCc2ccc(/C=C/C(=O)Nc3ccccc3N)cc2)cc1`, the inhibition of growth at 2 µM stood at 43.4% in the test with A549 [1]; 22.9% in the test with A-375 [3]; 22% in the test with SMMC-7721 [5]; 6.23% in the test on HCT-116 [7]; 25.4% in the test on HeLa [9]. The inhibition of growth at 8 µM with A549 [2] was 48.2%; in the test on A-375 [4], 31.2%; in the test on SMMC-7721 [6], 22.1%; in the test with HCT-116 [8], 4.93%; in the test on HeLa [10] it was 21.7%.

With `Nc1ccccc1NC(=O)/C=C/c1ccc(CSc2cccc3ccccc23)cc1`, the inhibition of growth at 2 µM stood at 59.3% with A549 [1]; 1.55% in the test with A-375 [3]; 3.7% with SMMC-7721 [5]; 11% in the test on HCT-116 [7]; 20.6% in the test with HeLa [9]. Also, the inhibition of growth at 8 µM in the test on A549 [2] stood at 71.2%; with A-375 [4] it was 36%; in the test with SMMC-7721 [6] it was 18.3%; in the test on HCT-116 [8], 35.2%; with HeLa [10], 22.1%. For the same molecule, the IC50 in the test on A549 [11] was 830 nM.
